Source: ChEMBL document CHEMBL4808168, “The Discovery of Two Novel Classes of 5,5-Bicyclic Nucleoside-Derived PRMT5 Inhibitors for the Treatment of Cancer” (J Med Chem, 2021)
In brackets after ≈: the same amount, converted by molar mass.

Experiments:
[1] = Unbound clearance in rat; type: ADME; settings: in vivo
[2] = Unbound clearance in dog; type: ADME, Canis lupus familiaris; settings: in vivo
[3] = Unbound volume of distribution in rat; type: ADME; settings: in vivo
[4] = Unbound volume of distribution in dog; type: ADME, Canis lupus familiaris; settings: in vivo
[5] = Solubility of the compound in FaSSIF at pH 7 at 200 uM incubated for 24 hrs by UV-vis detection based HPLC analysis; type: physicochemical
[6] = MRT in rat; type: ADME; settings: in vivo
Z-138 [7] = assay: Antiproliferative activity against human Z138 cells incubated for 10 days by cell titer-glo assay; type: functional, cell-based; settings: Z-138, 240 h
[8] = Solubility of the compound in […] at pH 2 at 200 uM incubated for 24 hrs by UV-vis detection based HPLC analysis; type: physicochemical
Outline: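 10 mM DMSO stock added to 10 mM potassium phosphate buffer at pH 2 or pH 7, or FaSSIF pH 6.5, to 200 μM total; 24 h equilibration, filtration, then reverse-phase HPLC with UV–vis detection.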

[9] = Oral bioavailability in rat; type: ADME, organism-based; settings: in vivo
[10] = target: Protein arginine N-methyltransferase 5 (Homo sapiens, UniProt O14744); assay: Inhibition of PRMT5 (unknown origin) assessed as inhibition of symmetric dimethylation of arginine incubated for 3 days by fluorescence based cellular target engagement assay
Chain of Protein arginine N-methyltransferase 5 (O14744 whole entry): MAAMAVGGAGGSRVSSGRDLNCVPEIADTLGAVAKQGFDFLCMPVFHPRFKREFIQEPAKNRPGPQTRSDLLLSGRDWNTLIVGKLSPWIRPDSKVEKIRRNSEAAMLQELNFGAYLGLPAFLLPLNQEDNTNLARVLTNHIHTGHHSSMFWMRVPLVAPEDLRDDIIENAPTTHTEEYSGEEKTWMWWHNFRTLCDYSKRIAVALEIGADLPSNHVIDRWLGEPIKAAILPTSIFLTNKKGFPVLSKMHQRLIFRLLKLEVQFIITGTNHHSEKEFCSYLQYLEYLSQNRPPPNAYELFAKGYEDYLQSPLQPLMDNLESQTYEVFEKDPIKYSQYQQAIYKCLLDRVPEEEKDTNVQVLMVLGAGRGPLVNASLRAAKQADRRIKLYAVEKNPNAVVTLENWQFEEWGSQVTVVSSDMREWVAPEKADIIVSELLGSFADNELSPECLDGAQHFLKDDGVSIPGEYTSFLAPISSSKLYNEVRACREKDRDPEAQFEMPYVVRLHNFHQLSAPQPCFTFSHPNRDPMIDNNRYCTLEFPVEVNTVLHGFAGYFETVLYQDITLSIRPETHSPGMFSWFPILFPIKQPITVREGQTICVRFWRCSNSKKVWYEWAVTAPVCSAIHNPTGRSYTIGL
Outline: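 MCF-7 cells (4000/well, collagen-coated plates) in EMEM with 0.01 mg/mL insulin and 10% FBS; 10-point 1:3 titration from 10,000 nM; 3 days at 37 °C/5% CO2; fixed, permeabilized, anti-SDMA antibody, then Alexa488 anti-rabbit IgG plus Hoechst; nuclear fluorescence by high-content imaging versus DMSO; EC50 by four-parameter robust fit.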

[11] = MRT in dog; type: ADME, Canis lupus familiaris; settings: in vivo
[12] = Oral bioavailability in dog; type: ADME, organism-based, Canis lupus familiaris; settings: in vivo
[13] = Plasma clearance in rat; type: ADME
CYP3A4 = CYP3A4 (Homo sapiens, UniProt P08684); assay: Ratio of IC50 for time dependent inhibition of CYP3A4 (unknown origin) in absence of NADPH to IC50 for time dependent inhibition of CYP3A4 (unknown origin) in presence of NADPH; settings: read-out: Ratio IC50
Chain of CYP3A4 (P08684 whole entry): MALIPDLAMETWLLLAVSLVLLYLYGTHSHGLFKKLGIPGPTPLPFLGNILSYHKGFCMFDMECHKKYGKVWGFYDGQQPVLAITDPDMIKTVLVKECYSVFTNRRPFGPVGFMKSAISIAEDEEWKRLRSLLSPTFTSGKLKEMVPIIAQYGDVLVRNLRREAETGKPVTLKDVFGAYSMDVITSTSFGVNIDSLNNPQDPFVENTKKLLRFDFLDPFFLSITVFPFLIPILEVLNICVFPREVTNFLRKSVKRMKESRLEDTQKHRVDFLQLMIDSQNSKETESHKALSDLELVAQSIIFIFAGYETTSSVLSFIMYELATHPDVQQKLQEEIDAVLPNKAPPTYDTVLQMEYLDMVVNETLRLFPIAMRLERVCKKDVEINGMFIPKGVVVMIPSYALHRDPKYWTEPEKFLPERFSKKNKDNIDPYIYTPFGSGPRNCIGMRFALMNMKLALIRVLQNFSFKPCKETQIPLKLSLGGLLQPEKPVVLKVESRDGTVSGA

Z-138 [14] = assay: Antitumor activity against human Z138 cells implanted in CB17.SCID mouse assessed as tumor growth inhibition at 30 mg/kg, po bid measured at 13 days relative to control; type: functional; settings: Z-138, po, 312 h, time 13 day, read-out: TGI
Z-138 [15] = assay: Antitumor activity against human Z138 cells implanted in CB17.SCID mouse assessed as tumor growth inhibition at […] measured at 13 days relative to control; type: functional; settings: Z-138, po, 312 h, time 13 day, read-out: TGI
[16] = Toxicity in CB17.SCID mouse implanted with human Z138 cells assessed as body weight change at 10 to 60 mg/kg, po bid measured up, to 14 days relative to control; type: organism-based; settings: in vivo, 336 h, in the assay text read “po qd” for “po bid”, dose 10-60 mg/kg, time 14 day
Outline: (§1)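 Female CB17.SCID mice implanted subcutaneously with 5 × 10⁶ Z138 cells; dosing began at about 100 mm³, n = 10 per group; daily PO at 10, 30 or 60 mpk QD or 5 mpk BID in 0.5% methylcellulose; tumor volume (L × W²)/2 and body weight twice weekly; %TGI at day 13 from change in tumor volume versus vehicle.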

Z-138 [17] = assay: Antitumor activity against human Z138 cells implanted in CB17.SCID mouse assessed as […] at 5 mg/kg, po bid measured at 13 days relative to control; type: functional; settings: Z-138, po, 312 h, time 13 day, read-out: TGI; outline: as §1
Z-138 [18] = assay: Antitumor activity against human Z138 cells implanted in CB17.SCID mouse assessed as tumor growth inhibition at 60 mg/kg, po bid measured at 13 days relative to control; type: functional; settings: Z-138, po, 312 h, time 13 day, read-out: TGI

| Structure (SMILES) | CL free [1] | CL free [2] | Vdu [3] | Vdu [4] | solubility at 24 h, 200 µM [5] | MRT [6] | EC50 (Z-138 [7]) | solubility at 24 h, 200 µM [8] | bioavailability [9] | EC50 [10] | MRT [11] | bioavailability [12] | clearance [13] | IC50 shift (CYP3A4) | inhibition in vivo at 30 mg/kg (Z-138 [14]) | inhibition in vivo (Z-138 [15]) | Activity [16] | inhibition in vivo at 5 mg/kg (Z-138 [17]) | inhibition in vivo at 60 mg/kg (Z-138 [18]) |
| --- | --- | --- | --- | --- | --- | --- | --- | --- | --- | --- | --- | --- | --- | --- | --- | --- | --- | --- | --- |
| Nc1nc2cc(C[C@@H]3CC[C@@]4(O)[C@@H]3C[C@@H](n3cc(F)c5c(N)ncnc53)[C@@H]4O)cc(F)c2cc1F | 368 mL/min/kg | 72 mL/min/kg | 54 L/kg | 43 L/kg | 25 µM (≈ 12.1 µg/mL) | 2.5 h | 5.8 nM | 190 µM (≈ 92.1 µg/mL) | 24% | 0.84 nM | 9.9 h | 45% | 14 mL/min/kg | – | – | – | – | – | – |
| Nc1nc2cc(O[C@H]3CC[C@@]4(O)[C@@H]3O[C@@H](n3ccc5c(N)ncnc53)[C@@H]4O)ccc2cc1Br | 349 mL/min/kg | – | 28 L/kg | – | < 1 µM | 1.8 h | 3.7 nM | 128 µM (≈ 65.7 µg/mL) | 10% | 1.2 nM | – | – | 49 mL/min/kg | – | – | – | – | – | – |
| Nc1nc2cc(C[C@@H]3CC[C@@]4(O)[C@@H]3C[C@@H](n3ccc5c(N)ncnc53)[C@@H]4O)ccc2cc1Br | 1559 mL/min/kg | – | 136 L/kg | – | 20 µM (≈ 10.2 µg/mL) | 1.6 h | 6.9 nM | 147 µM (≈ 74.9 µg/mL) | 10% | 2.9 nM | – | – | 15 mL/min/kg | – | – | – | – | – | – |
| Nc1nc2cc(C[C@@H]3CC[C@@]4(O)[C@@H]3O[C@@H](n3ccc5c(N)ncnc53)[C@@H]4O)ccc2cc1Br | 940 mL/min/kg | – | 82 L/kg | – | 35 µM (≈ 17.9 µg/mL) | 1.5 h | 1.7 nM | 162 µM (≈ 82.8 µg/mL) | 10% | 1.3 nM | – | – | 25 mL/min/kg | – | – | – | – | – | – |
| CNc1ncnc2c1ccn2[C@@H]1O[C@@H]2[C@@H](Oc3ccc4cc(Br)c(N)nc4c3)CC[C@]2(O)[C@H]1O | 3143 mL/min/kg | – | 222 L/kg | – | 14 µM (≈ 7.38 µg/mL) | 1.2 h | 23 nM | 163 µM (≈ 86 µg/mL) | 68% | 5.3 nM | – | – | 12 mL/min/kg | – | – | – | – | – | – |
| Cc1ncnc2c1ccn2[C@@H]1C[C@@H]2[C@H](Cc3ccc4cc(Cl)c(N)nc4c3)CC[C@]2(O)[C@H]1O | 424 mL/min/kg | – | 83 L/kg | – | 22 µM (≈ 10.2 µg/mL) | 1.7 h | 2.2 nM | 184 µM (≈ 85.4 µg/mL) | 64% | 0.87 nM | – | – | 21 mL/min/kg | – | – | – | – | – | – |
| Nc1nc2cc(C[C@@H]3CC[C@@]4(O)[C@@H]3C[C@@H](n3cc(F)c5c(N)ncnc53)[C@@H]4O)ccc2cc1F | 1476 mL/min/kg | – | 29 L/kg | – | 121 µM (≈ 56.4 µg/mL) | 1.3 h | 2.3 nM | 164 µM (≈ 76.5 µg/mL) | 19% | 0.74 nM | – | – | 25 mL/min/kg | – | – | – | – | – | – |
| Cc1ncnc2c1ccn2[C@@H]1O[C@@H]2[C@H](Cc3ccc4cc(Cl)c(N)nc4c3)CC[C@]2(O)[C@H]1O | 667 mL/min/kg | – | 43 L/kg | – | 29 µM (≈ 13.5 µg/mL) | 1.1 h | 6.9 nM | 148 µM (≈ 69 µg/mL) | 41% | 2.5 nM | – | – | 24 mL/min/kg | – | – | – | – | – | – |
| Cc1ncnc2c1ccn2[C@@H]1O[C@@H]2[C@@H](Oc3ccc4cc(Br)c(N)nc4c3)CC[C@]2(O)[C@H]1O | 1444 mL/min/kg | 329 mL/min/kg | 139 L/kg | 93 L/kg | < 1 µM | 1.6 h | 17 nM | 161 µM (≈ 82.5 µg/mL) | 42% | 4.7 nM | 4.6 h | 44% | 4 mL/min/kg | > 2.4 | 76% | 45% | Non-Toxic | 33% | 71% |
| Cc1ncnc2c1ccn2[C@@H]1C[C@@H]2[C@H](Cc3ccc4cc(Br)c(N)nc4c3)CC[C@]2(O)[C@H]1O | 835 mL/min/kg | – | 143 L/kg | – | 14 µM (≈ 7.12 µg/mL) | 1.5 h | 1.6 nM | 199 µM (≈ 101 µg/mL) | 74% | 1.1 nM | – | – | 13 mL/min/kg | – | – | – | – | – | – |
| Cc1nc(N)c2ccn([C@@H]3O[C@@H]4[C@H](Cc5ccc6cc(Br)c(N)nc6c5)CC[C@]4(O)[C@H]3O)c2n1 | 1337 mL/min/kg | – | 116 L/kg | – | 21 µM (≈ 11 µg/mL) | 1.5 h | 6.4 nM | 151 µM (≈ 79.3 µg/mL) | 11% | 3.2 nM | – | – | 31 mL/min/kg | – | – | – | – | – | – |
